# High-throughput results deposited in PubChem by several laboratories.
# TRPC6 act: mouse TRPC6 channel activators, primary screen, cell-based, HEK293, membrane potential dye; HEK293-TRPC6 membrane potential dye fluorescence; stronger effect = higher value; B-score at 10 µM; hit rate 0.13% among 310,000; AID 2550, 2010;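 active = B-score of the integrated fluorescence ratio above library mean plus 3 SD, and starting fluorescence ratio within library mean plus 5 SD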;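 also: higher score means more depolarization so channel activation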
# TRPC4 PAM: positive allosteric modulators of TRPC4, primary screen, cell-based, mouse TRPC4beta, HEK293 mu-opioid, Fluo-4 calcium; Short transient receptor potential channel 4 (Mus musculus), Q9QUQ5; DAMGO EC20, Fluo-4 Ca2+ flux; stronger effect = higher value; B-score at 10 µM; hit rate 0.42% among 310,000; AID 2227, 2009;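 active = B-score of calcium response area above 5 SD of library B-scores, with initial fluorescence ratio within 5 SD of library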;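 also: B-score of integrated fluorescence ratio over time as area under calcium response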
# Target sequence (Q9QUQ5 whole entry, looked up): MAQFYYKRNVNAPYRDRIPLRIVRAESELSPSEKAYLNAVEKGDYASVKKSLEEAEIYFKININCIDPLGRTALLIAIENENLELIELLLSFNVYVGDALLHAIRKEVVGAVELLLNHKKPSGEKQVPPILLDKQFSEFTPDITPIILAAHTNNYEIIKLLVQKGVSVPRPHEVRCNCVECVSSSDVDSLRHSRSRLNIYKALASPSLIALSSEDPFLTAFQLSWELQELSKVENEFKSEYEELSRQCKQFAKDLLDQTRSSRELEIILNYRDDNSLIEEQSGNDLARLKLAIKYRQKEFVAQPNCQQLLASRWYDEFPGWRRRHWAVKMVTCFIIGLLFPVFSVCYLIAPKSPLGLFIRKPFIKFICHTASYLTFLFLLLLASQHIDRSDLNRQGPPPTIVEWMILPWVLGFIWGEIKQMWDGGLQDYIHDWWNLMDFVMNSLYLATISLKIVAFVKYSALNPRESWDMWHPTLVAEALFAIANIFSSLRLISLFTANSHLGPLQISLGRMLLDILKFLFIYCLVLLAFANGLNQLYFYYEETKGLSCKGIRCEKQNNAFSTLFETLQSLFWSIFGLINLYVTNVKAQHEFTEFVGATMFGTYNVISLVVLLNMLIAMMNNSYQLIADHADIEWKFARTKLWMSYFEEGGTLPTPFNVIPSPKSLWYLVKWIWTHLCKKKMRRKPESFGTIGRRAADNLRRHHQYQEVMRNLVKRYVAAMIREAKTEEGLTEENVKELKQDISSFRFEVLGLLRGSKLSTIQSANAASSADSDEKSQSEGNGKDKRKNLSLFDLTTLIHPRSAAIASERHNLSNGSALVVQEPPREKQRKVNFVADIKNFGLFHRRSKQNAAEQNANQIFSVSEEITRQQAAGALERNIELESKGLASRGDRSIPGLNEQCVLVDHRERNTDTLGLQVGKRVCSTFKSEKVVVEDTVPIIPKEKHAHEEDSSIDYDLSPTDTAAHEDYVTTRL
# TRPC6 inh: mouse TRPC6 channel inhibitors, primary screen, cell-based, HEK293, membrane potential dye; Short transient receptor potential channel 6 (Mus musculus), Q61143; ACh-evoked depolarization; stronger effect = lower value; hit rate 1.1% among 310,000; B-score at 10 µM;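 active = B-score under library mean minus 3 SD, initial fluorescence not abnormally high, positive integrated signal ratio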;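 also: B-score derived from integrated fluorescence ratio over the kinetic read; more negative B-score means stronger inhibition of depolarization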
# TRPC4 inh: inhibitors of mouse TRPC4 channel, primary screen, Fluo4 calcium, HEK293 TRPC4beta/mu-opioid cells; DAMGO-evoked Fluo4 calcium flux; stronger effect = lower value; B-score at 10 µM; hit rate 0.39% among 300,000;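 active = B-score over 3 SD under the library average, no early fluorescence shift, positive overall ratio signal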
#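 Assay system: Stable TRPC4beta/mu-opioid receptor HEK293 cells | Reagent: DAMGO in two steps, submaximal then maximal | Compound dosing: Single concentration per test compound | Signal: Fluo4 Ca2+ flux fluorescence | Evaluation: Per-well B score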
# DNA FID counter: compounds displacing fluorescent DNA intercalator, primary screen, artefact control for HCV NS3 helicase inhibitor project, biochemical, FID fluorescence. hit rate 0.17% among 290,000. inhibition, % at 7.9 µM. DNA fluorescent intercalator displacement; in the data active = inhibition above about 37%;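 also: 0% = vehicle and 100% = reference compound; higher means more ethidium bromide displaced from hairpin DNA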
# TRPC4 agonist: activators of mouse TRPC4 channel, primary screen, Fluo4 calcium, HEK293 TRPC4beta/mu-opioid cells; Short transient receptor potential channel 4 (Mus musculus), Q9QUQ5; Fluo4 calcium fluorescence; stronger effect = higher value; B-score at 10 µM; hit rate 0.49% among 310,000;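 active = B-score above 5 SD of library B-scores, and initial fluorescence ratio not above library mean plus 5 SD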;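 also: positive B-score marks a calcium rise read as TRPC4 activation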
#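 Assay system: HEK293 stable line with TRPC4beta plus mu-opioid receptor; schedule: 45 min room-temperature Fluo4 loading, 110 s read; technique: kinetic Fluo4 calcium fluorescence; evaluation: integrated baseline-normalised fluorescence ratio, converted to per-well B score; controls: buffer (low) and maximal DAMGO (high)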
# TRPC4 sel inh 2: second check of whether TRPC6 inhibitors also affect mouse TRPC4 | hit rate 42% among 920 | inhibition, % at 10 µM | shares compounds with TRPC6 inh | HEK293 TRPC4/MOR, membrane potential dye fluorescence; channel activated by saturating DAMGO dose;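 active = compounds whose fluorescence signal differed from control wells by over 3 SD, either direction, in both duplicate plates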
# TRPC4 spec: mouse TRPC4 modulation by TRPC6 hits, confirmation, selectivity assay for TRPC6 inhibitor project, cell-based, HEK293 TRPC4/mu-opioid, membrane potential dye; activity change, negative = inhibition, % at 10 µM; membrane potential fluorescence; hit rate 61% among 920; shares compounds with TRPC6 inh;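 active = rise or fall in signal beyond 3 SD of buffer-only wells in both replicate plates, either sign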;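 also: integrated kinetic ratio of fluorescence range over baseline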
# HEK293 MPD ctr 2-1: nonspecific membrane potential effects, parental HEK293, confirmation, counter-screen for TRPC6 inhibitor project, cell-based, second counter screen. AID 2779, 2010. hit rate 31% among 920. signal change vs control, % at 10 µM. shares compounds with TRPC6 inh. parental HEK293 membrane potential dye fluorescence; maximal acetylcholine challenge after compound addition;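 active = membrane potential signal moving either way by over 3 SD of the maximum-effect control, in both duplicate plates, meaning non-specific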
# HEK293 MPD ctr-1: membrane potential modulation in parental HEK293, confirmation, counter-screen for TRPC6 inhibitor project, cell-based. parental HEK293 membrane potential dye fluorescence. membrane potential signal change, % at 10 µM. AID 2780, 2010. shares compounds with TRPC6 inh. hit rate 60% among 920;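 active = membrane potential signal shifting up or down by more than 3 SD of buffer-only wells, on both duplicate plates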
# HEK293 MPD ctr-2: parental HEK293 membrane potential modulation, confirmation, counter-screen for TRPC6 modulator project, cell-based | hit rate 51% among 2,400 | membrane potential signal change, % at 10 µM | shares compounds with TRPC6 inh | membrane potential dye fluorescence | AID 488924, 2010;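 active = membrane potential signal moves up or down beyond 5 SD from buffer-only wells, on both duplicate plates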
# HEK293 MPD ctr 2-2: parental HEK293 nonspecific activity of TRPC6 modulators, second screen; shares compounds with TRPC6 inh; membrane potential dye fluorescence; after compound, maximal acetylcholine stimulation; inhibition, % at 10 µM; hit rate 14% among 2,400; AID 488926;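 active = membrane potential signal drops by more than 5 SD from the mean control signal, in both duplicate plates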;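 also: plate controls were acetylcholine ECmax control wells for no effect and buffer only wells for full effect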
# TRPC4 ctr mod: TRPC4 modulation by TRPC6 hit compounds, confirmation, selectivity assay for TRPC6 modulator project, cell-based, HEK293 TRPC4/mu-opioid, membrane potential dye, mouse; percent change from control (negative = decrease, positive = increase), % at 10 µM; hit rate 69% among 2,400; membrane potential fluorescence; AID 488927, 2010; shares compounds with TRPC6 inh;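 active = membrane potential signal moved up or down beyond 5 SD of buffer control wells, in both duplicate plates, actives on both sides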;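 also: plate controls were assay buffer wells for no effect and DAMGO maximal-effect wells for full effect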
# TRPC4 ctr inh 2: second selectivity test of TRPC6 modulators against mouse TRPC4. shares compounds with TRPC6 inh. HEK293 TRPC4/mu-opioid, membrane potential dye fluorescence; stimulated with maximal-effect DAMGO. inhibition, % at 10 µM. hit rate 55% among 2,400;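 active = drop in membrane potential signal beyond 5 SD of the control wells in both duplicate plates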;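 also: TRPC4 counter screen for TRPC6 hits run under conditions tuned for TRPC6 not TRPC4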
# TRPC6 block conf: mouse TRPC6 channel inhibitors, confirmation, HEK293 cells, membrane potential dye, duplicate; shares compounds with TRPC6 inh; ACh-evoked depolarization; inhibition, % at 10 µM; hit rate 43% among 3,300;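 active = fluorescence ratio falls more than 5 SD below the full-stimulation control mean, in both duplicate runs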;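 also: integrated fluorescence ratio of peak minus minimum over baseline after agonist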
# TRPC6 act confirm: mouse TRPC6 channel activators, confirmation, HEK293 cells, membrane potential dye, duplicate; shares compounds with TRPC6 inh; activation, % at 10 µM; hit rate 11% among 2,800; AID 488961, 2010; HEK293-TRPC6 membrane potential dye fluorescence, FDSS;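 active = ratio signal rise beyond 5 SD above unstimulated control wells' mean, seen in both duplicate runs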;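 also: plate controls were buffer EC0 wells for no effect and acetylcholine ECmax response for full effect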
# Active calls of the source: *; i = inactive; · = no result shown; + = active, no number. In the library only some 2.3% were active in any assay of this set; here they are far more common.
SMILES,TRPC6 act,TRPC4 PAM,TRPC6 inh,TRPC4 inh,DNA FID counter,TRPC4 agonist,HEK293 MPD ctr-2,HEK293 MPD ctr 2-2,TRPC4 ctr mod,TRPC4 ctr inh 2,TRPC6 block conf,TRPC6 act confirm,others
O=C(NCCCN1CCCC1)c1ccc2c(c1)N(Cc1ccccc1)CCS2,i,i,-5.9*,i,19,i,i,i,-8.5%*,80%*,62%*,i,
O=C(c1ccco1)N1CCN(c2ccc([N+](=O)[O-])cc2Cl)CC1,i,i,i,i,-7,i,·,·,·,·,·,·,
CN1CC(=O)Nc2ccc([N+](=O)[O-])cc2C1=O,i,i,i,i,1,i,·,·,·,·,·,·,
COc1cccc(CNCc2ccc(OC)c3ccccc23)c1OC,i,i,i,i,15,i,·,·,·,·,·,·,
COC(=O)c1cn(Cc2cc(OC)ccc2OC)cc(F)c1=O,i,i,-5.3*,i,-5,i,i,i,i,i,i,i,
CN1CCS/C1=C/C=C1/SC(=S)N(Cc2ccccc2)C1=O,19*,i,i,i,-12,i,278%*,i,49%*,i,i,112%*,
CCN(CC)CCN(C(=O)C1=COCCO1)c1nc2cc(C)cc(C)c2s1,i,i,-6.7*,i,18,i,·,·,·,·,i,i,TRPC4 sel inh 2=44%*;TRPC4 spec=i;HEK293 MPD ctr 2-1=i;HEK293 MPD ctr-1=0.6%*
C=CCn1c(SCC(=O)c2cc(C)n(CC3CCCO3)c2C)nnc1-c1ccccc1 (configuration not stated),16*,i,i,i,-21,i,110%*,i,26%*,i,·,82%*,
c1ccc(COc2ccccc2CNC2CCCC2)cc1,i,i,-7.7*,i,10,i,531%*,130%*,112%*,90%*,108%*,·,
CCOc1cc(S(=O)(=O)NCc2ccccc2)c(OCC)cc1-n1cnnn1,i,i,i,i,-13,i,·,·,·,·,·,·,
CN=C1c2cc3cc(OC)ccc3n2CCN1C,i,i,i,i,4,i,·,·,·,·,·,·,
CN(C)C=Nc1ncc2c3ccccc3n(CCN(C)C)c2c1C#N,i,i,-7*,i,27,i,·,·,·,·,i,i,TRPC4 sel inh 2=54%*;TRPC4 spec=-16%*;HEK293 MPD ctr 2-1=i;HEK293 MPD ctr-1=-232%*
CN(C)/C=C/C(=O)c1ccc(OCCN(C)c2ccccn2)cc1,i,i,-6.7*,i,-13,i,·,·,·,·,i,i,TRPC4 sel inh 2=46%*;TRPC4 spec=37%*;HEK293 MPD ctr 2-1=i;HEK293 MPD ctr-1=i
O=C(O)CC(c1cccc(O)c1)N1Cc2ccccc2C1=O (configuration not stated),i,i,i,i,-6,i,·,·,·,·,·,·,
COCCN(C(=O)Cn1nnc2ccccc21)C(C(=O)NC1CCCCC1)c1ccc(OC)cc1OC (configuration not stated),38*,i,i,i,-41,i,818%*,173%*,163%*,i,·,354%*,
COCCCn1c(=N)c(C(=O)NCc2ccc3c(c2)OCO3)cc2c(=O)n3ccccc3nc21,i,i,-10*,i,1,i,·,·,·,·,i,i,TRPC4 sel inh 2=64%*;TRPC4 spec=-12%*;HEK293 MPD ctr 2-1=30%*;HEK293 MPD ctr-1=i
CCOc1ccc(NC(=O)CN(C)C(=O)CSCc2ccc(C)cc2)cc1OCC,i,i,i,i,·,i,·,·,·,·,·,·,
COc1cccc(C(=O)Nc2ccc3nc(N4CCOCC4)cc(C)c3c2)c1,i,i,-5.9*,i,-2,i,-154%*,i,-26%*,30%*,i,i,
Cc1nc(SCC(=O)c2ccccc2)c(C#N)c(-c2ccco2)c1C(=O)NCc1ccco1,14*,i,i,i,-3,i,220%*,i,16%*,i,i,52%*,
CCCC(O)(c1ccc(Cl)cc1)C(CN1CCOCC1)c1ccc(Cl)cc1 (configuration not stated),i,i,i,i,-16,i,·,·,·,·,·,·,
Cc1ccc(S(=O)(=O)Nc2cccc(C(=O)N3CCOCC3)c2)c(C)c1NS(C)(=O)=O,i,i,i,i,-17,i,·,·,·,·,·,·,
